In ChEMBL document CHEMBL1833801, “Natural daucane sesquiterpenes with antiproliferative and proapoptotic activity against human tumor cells” (Bioorg Med Chem, 2011):
Activity calls are given as the source filed them. The calls are words filed in the database; no cut-off is given here.

Experiments:
[1] = tested on: HeLa; experiment: Cytotoxicity against human HeLa cells after 72 hrs by MTT assay; assay type: functional, cell-based
[2] = tested on: A549; experiment: Cytotoxicity against human A549 cells after 72 hrs by MTT assay; assay type: functional, cell-based; conditions: A549, 72 h
[3] = tested on: HL-60; experiment: Cytotoxicity against human HL60 cells after 72 hrs by MTT assay; assay type: functional, cell-based; conditions: HL-60, 72 h
[4] = tested on: Jurkat; experiment: Cytotoxicity against human Jurkat cells after 72 hrs by MTT assay; assay type: functional, cell-based
[5] = tested on: K562; experiment: Cytotoxicity against human K562 cells after 72 hrs by MTT assay; assay type: functional, cell-based; conditions: K562, 72 h
[6] = Cytotoxicity against human RS4:11 cells after 72 hrs by MTT assay; assay type: functional, cell-based; conditions: RS4-11, 72 h
[7] = Cytotoxicity against human SEM cells after 72 hrs by MTT assay; assay type: functional, cell-based
[8] = tested on: Jurkat; experiment: Induction of apoptosis in human Jurkat cells assessed as increase in early apoptotic cells after 24 hrs by FITC-conjugated annexin V and propidium iodide staining-based flow cytometry; assay type: functional, cell-based
Procedure, shortened: (§1)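 Jurkat cells exposed for 24 and 48 h, over a range of 1.25–100 µM, then co-stained with Annexin-V-FITC and propidium iodide. Read by flow cytometry, excitation 488 nm, emission 525 and 585 nm. Quadrants scored as A+/PI− (early apoptotic) and A+/PI+ (late apoptotic), compared with untreated cells. Mean ± SEM of three independent experiments.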

[9] = tested on: Jurkat; experiment: Induction of apoptosis in human Jurkat cells assessed as increase in late apoptotic cells after 48 hrs by FITC-conjugated annexin V and propidium iodide staining-based flow cytometry; assay type: functional, cell-based; procedure, shortened: as §1
[10] = tested on: Jurkat; experiment: Induction of apoptosis in human Jurkat cells assessed as DNA fragmentation at 12.5 to 50 uM after 48 hrs by agarose gel electrophoresis; assay type: functional, cell-based
Procedure, shortened: (§2)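 Genomic DNA taken from treated Jurkat cells by salting out after 48 h. 1 µg run on 1.5% agarose in TAE at 50 V for 6 h. Gel stained with ethidium bromide and imaged under UV light.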

[11] = tested on: Jurkat; experiment: Cytotoxicity against human Jurkat cells assessed as cell viability at 25 uM after 48 hrs by MTT assay in presence of 100 uM pan-caspase inhibitor z-VAD; assay type: functional
Procedure, shortened: (§3)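 Jurkat cells exposed to compound for 48 h with or without 100 µM of the pan-caspase inhibitor z-VAD.fmk. Percent viability read by MTT. Mean ± SEM.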

[12] = tested on: Jurkat; experiment: Cell cycle arrest in human Jurkat cells assessed as accumulation at G2/M phase after 48 hrs using propidium iodide staining by flow cytometry; assay type: functional, cell-based
Procedure, shortened: (§4)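 Exponentially growing Jurkat cells, 2.5×10^5, exposed to 1.25–100 µM for 48 h. Cells fixed in ice-cold 70% ethanol, lysed in buffer with RNase A and 0.1% Triton X-100, stained with propidium iodide. Cell-cycle phases read by flow cytometry. Mean ± SEM of three independent experiments; two-sided Student's t test against control.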

[13] = tested on: Jurkat; experiment: Cell cycle arrest in human Jurkat cells assessed as decrease in S phase phase after 48 hrs using propidium iodide staining by flow cytometry; assay type: functional, cell-based; procedure, shortened: as §4
[14] = tested on: Jurkat; experiment: Cell cycle arrest in human Jurkat cells assessed as decrease in G1 phase phase after 48 hrs using propidium iodide staining by flow cytometry; assay type: functional, cell-based; procedure, shortened: as §4
[15] = tested on: PBL; experiment: Cytotoxicity against human PBL after 72 hrs by MTT assay; assay type: cell-based
Procedure, shortened: (§5)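 PBL from healthy donors separated on a density gradient, washed, held at 1.0×10^6 cells/mL in RPMI-1640 with 10% FCS overnight. Non-adherent cells resuspended at 5×10^5 cells/mL. Stimulated cultures received 2.5 µg/mL PHA; resting cultures had none. Compound at several concentrations for 72 h, viability by MTT, IC50 taken. Mean ± SEM of three experiments.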

[16] = tested on: PBL; experiment: Cytotoxicity against PHA-stimulated human PBL after 72 hrs by MTT assay; assay type: cell-based; procedure, shortened: as §5
[17] = tested on: Jurkat; experiment: Induction of apoptosis in human Jurkat cells assessed as DNA fragmentation at 25 to 50 uM after 48 hrs by agarose gel electrophoresis; assay type: functional, cell-based; procedure, shortened: as §2
[18] = tested on: Jurkat; experiment: Cytotoxicity against human Jurkat cells assessed as cell viability at 50 uM after 48 hrs by MTT assay in presence of 100 uM pan-caspase inhibitor z-VAD; assay type: functional; procedure, shortened: as §3
[19] = tested on: Jurkat; experiment: Cell cycle arrest in human Jurkat cells assessed as accumulation at G1 phase after 48 hrs using propidium iodide staining by flow cytometry; assay type: functional, cell-based; procedure, shortened: as §4
[20] = tested on: Jurkat; experiment: Cell cycle arrest in human Jurkat cells assessed as accumulation at G1 phase at 50 uM after 48 hrs using propidium iodide staining by flow cytometry; assay type: functional, cell-based; procedure, shortened: as §4
[21] = tested on: Jurkat; experiment: Induction of apoptosis in human Jurkat cells assessed as necrotic cells at 50 uM after 24 hrs by FITC-conjugated annexin V and propidium iodide staining-based flow cytometry relative to control; assay type: functional; procedure, shortened: as §1
[22] = tested on: Jurkat; experiment: Induction of apoptosis in human Jurkat cells assessed as viable cells at 50 uM after 24 hrs by FITC-conjugated annexin V and propidium iodide staining-based flow cytometry relative to control; assay type: functional; conditions: read-out: Activity; procedure, shortened: as §1
[23] = tested on: Jurkat; experiment: Induction of apoptosis in human Jurkat cells assessed as early apoptotic cells at 50 uM after 24 hrs by FITC-conjugated annexin V and propidium iodide staining-based flow cytometry relative to control; assay type: functional; procedure, shortened: as §1
[24] = tested on: Jurkat; experiment: Induction of apoptosis in human Jurkat cells assessed as late apoptotic cells at 50 uM after 24 hrs by FITC-conjugated annexin V and propidium iodide staining-based flow cytometry relative to control; assay type: functional; procedure, shortened: as §1
[25] = tested on: Jurkat; experiment: Induction of apoptosis in human Jurkat cells assessed as necrotic cells at 50 uM after 48 hrs by FITC-conjugated annexin V and propidium iodide staining-based flow cytometry relative to control; assay type: functional; procedure, shortened: as §1
[26] = tested on: Jurkat; experiment: Induction of apoptosis in human Jurkat cells assessed as viable cells at 50 uM after 48 hrs by FITC-conjugated annexin V and propidium iodide staining-based flow cytometry relative to control; assay type: functional; conditions: read-out: Activity; procedure, shortened: as §1
[27] = tested on: Jurkat; experiment: Induction of apoptosis in human Jurkat cells assessed as early apoptotic cells at 50 uM after 48 hrs by FITC-conjugated annexin V and propidium iodide staining-based flow cytometry relative to control; assay type: functional; procedure, shortened: as §1
[28] = tested on: Jurkat; experiment: Induction of apoptosis in human Jurkat cells assessed as late apoptotic cells at 50 uM after 48 hrs by FITC-conjugated annexin V and propidium iodide staining-based flow cytometry relative to control; assay type: functional; procedure, shortened: as §1
[29] = tested on: Jurkat; experiment: Induction of apoptosis in human Jurkat cells assessed as increase in late apoptotic cells after 24 hrs by FITC-conjugated annexin V and propidium iodide staining-based flow cytometry; assay type: functional, cell-based; procedure, shortened: as §1

SMILES	IC50 [1]	IC50 [2]	IC50 [3]	IC50 [4]	IC50 [5]	IC50 [6]	IC50 [7]	IC50 [15]	IC50 [16]	other results
C/C=C(\C)C(=O)O[C@H]1C[C@@]2(C)O[C@H]2[C@@H](OC(C)=O)[C@@]2(C)CC[C@@](O)(C(C)C)[C@H]12	> 100 µM	> 100 µM	> 100 µM	> 100 µM	> 100 µM	> 100 µM	> 100 µM	–	–	–
C/C=C(/C)C(=O)O[C@H]1CC(C)=C[C@@H](OC(=O)/C(C)=C\C)[C@@]2(C)CC[C@@](O)(C(C)C)[C@H]12	4.4 µM	2.8 µM	2.6 µM	7.7 µM	26.5 µM	1.7 µM	2.4 µM	22.6 µM	13.7 µM	Activity [8]: Dose-dependent effect; Activity [9]: Active; Activity [10]: Active; Activity [11]: 19%; Activity [12]: Dose-dependent effect; Activity [13]: Active; Activity [14]: Active
COc1ccc(C(=O)O[C@H]2CC(C)=C[C@H](OC(C)=O)[C@@]3(C)[C@@H](OC(C)=O)C[C@@](O)(C(C)C)[C@H]23)cc1	14.5 µM	23.3 µM	11.3 µM	3.3 µM	39.6 µM	2.8 µM	15 µM	6.6 µM	9.4 µM	Activity [17]: inactive; Activity [18]: 13%; Activity [19]: Active; Activity [20]: inactive; Activity [21]: 16%; viability at 50 µM [22]: 36.5%; Activity [23]: 5.8%; Activity [24]: 41.7%; Activity [25]: 27.8%; viability at 50 µM [26]: 4.7%; Activity [27]: 0.1%; Activity [28]: 67.4%; Activity [29]: Dose-dependent effect
COc1ccc(C(=O)O[C@@H]2C=C(C)CC[C@]3(O)[C@H](C(C)C)CC(=O)[C@]23C)cc1 [SIOL ANISATE]	> 100 µM	> 100 µM	> 100 µM	> 100 µM	> 100 µM	> 100 µM	23.9 µM	–	–	–
COc1ccc(C(=O)O[C@H]2C=C(C)C(=O)C[C@@]3(C)CC[C@@](O)(C(C)C)[C@H]23)cc1	29.7 µM	31.8 µM	38.9 µM	40.5 µM	> 100 µM	28.6 µM	28.4 µM	–	–	–
C=C1C[C@H](OC(=O)c2ccc(O)cc2)[C@@H]2[C@](C)(CC[C@@]2(O)C(C)C)C[C@@H]1O	> 100 µM	> 100 µM	43.4 µM	55 µM	> 100 µM	29 µM	34.7 µM	–	–	–
COc1ccc(C(=O)O[C@H]2CC(C)=CC[C@@]3(C)CC[C@@](O)(C(C)C)[C@H]23)cc1 [FERUTIDIN]	> 100 µM	31.9 µM	20.1 µM	30.5 µM	67.8 µM	17.6 µM	18.2 µM	–	–	–
COc1ccc(C(=O)O[C@H]2CC(C)=C[C@H](O)[C@@]3(C)[C@@H](OC(C)=O)C[C@@](O)(C(C)C)[C@H]23)cc1	52.9 µM	79.6 µM	23 µM	5.9 µM	48.2 µM	34.4 µM	18.1 µM	20.5 µM	27.2 µM	Activity [12]: Dose-dependent effect; Activity [13]: Active; Activity [14]: Active; Activity [29]: Dose-dependent effect
